LEDGF integ inh: blockers of LEDGF/p75-dependent integrase strand transfer – biochemical, TR-FRET, high throughput, primary screen | HIV-1 integrase (with human LEDGF/p75) | TR-FRET IN-LEDGF/p75 DNA integration, Eu/Cy5 | inhibition, % at 3.7 µM | 370,000 tested, 0.64% active;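 active means inhibition above the screen-wide mean plus 3 SD, cut at about 13% in these data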;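 further: signal is the Cy5 over europium emission ratio at 671 and 618 nm; 0% = plate median of compound wells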
TDP2 absorb: human TDP2 enzyme inhibitors, primary screen, biochemical, epi absorbance, recombinant enzyme; inhibition, % at 12.8 µM; AID 720702, 2013; 370,000 tested, 0.34% active; T5PNP hydrolysis, p-nitrophenol absorbance 415 nm;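 active means inhibition above the mean of all tested compounds plus 3 SD, set per campaign, cut at about 25% in these data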;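 further: 0% = DMSO with enzyme and 100% = buffer with substrate but no TDP2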
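System – recombinant human TDP2 · Amount – 120 nM TDP2 per well · Buffer or medium – Mg2+-containing Tris-HCl buffer, pH 7.5 · Reagent – T5PNP substrate, 5 mM · Dosing – 12.8 µM single point, 1% DMSO · Incubation – 2 h at 37 °C · Measured by – epi absorbance · Read-out basis – percent inhibition · Benchmarks – high control without enzyme, low control DMSO plus TDP2 · Repeats – singlicate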
ARFGAP1 inh: inhibitors of rat ARFGAP1 GAP activity, primary screen, biochemical, fluorescence polarization, GDP tracer | inhibition, % at 16.5 µM | 360,000 tested, 0.26% active | Arfgap1-stimulated ARF1 GTP hydrolysis, GDP FP detection;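 active means inhibition above a per-plate limit, mean inhibition of low control wells plus 3 SD, cut at about 25% in these data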;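 further: 0% = DMSO wells with enzyme and 100% = wells lacking Arfgap1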
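Material – truncated rat Arfgap1 GAP domain · Buffer or medium – HEPES-based buffer, pH 7.5 · Reagent – human ARF1(Δ1-17)-GTP substrate · Dosing – 16.5 µM single point, 1.26% DMSO · Schedule – GTP hydrolysis reaction 2 h at 25 °C · Technique – GDP detection by fluorescence polarization · Benchmarks – No-Arfgap1 wells (100%) versus DMSO full-reaction wells (0%) · Repeats – single replicate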
ASAP1 inh: inhibitors of human ASAP1 ArfGAP activity, primary screen, biochemical, fluorescence polarization; Arf-GAP with SH3 domain, ANK repeat and PH domain-containing protein 1 (Homo sapiens), …; ASAP1-stimulated ARF1 GTP hydrolysis, GDP FP detection; inhibition, % at 16.5 µM; 360,000 tested, 0.19% active; AID 624377, 2012; in the data active means inhibition above about 25%;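 further: 0% = vehicle with enzyme and substrate and 100% = no enzyme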
UHRF1 MBD2 ctr: UHRF1 methylated DNA binding inhibitors, primary screen, counter-screen for MBD2 inhibitor project, biochemical, TR-FRET, human UHRF1, single concentration; UHRF1 binding to methylated oligo; inhibition, % at 4.4 µM; 370,000 tested, 0.75% active; AID 687016, 2013;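 further: UHRF1 SRA domain binding a hemimethylated CpG hairpin DNA probe; 0% = median of test compound wells and 100% = reference inhibitor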
Target sequence (Q96T88 whole entry, looked up, the tested form may be a part): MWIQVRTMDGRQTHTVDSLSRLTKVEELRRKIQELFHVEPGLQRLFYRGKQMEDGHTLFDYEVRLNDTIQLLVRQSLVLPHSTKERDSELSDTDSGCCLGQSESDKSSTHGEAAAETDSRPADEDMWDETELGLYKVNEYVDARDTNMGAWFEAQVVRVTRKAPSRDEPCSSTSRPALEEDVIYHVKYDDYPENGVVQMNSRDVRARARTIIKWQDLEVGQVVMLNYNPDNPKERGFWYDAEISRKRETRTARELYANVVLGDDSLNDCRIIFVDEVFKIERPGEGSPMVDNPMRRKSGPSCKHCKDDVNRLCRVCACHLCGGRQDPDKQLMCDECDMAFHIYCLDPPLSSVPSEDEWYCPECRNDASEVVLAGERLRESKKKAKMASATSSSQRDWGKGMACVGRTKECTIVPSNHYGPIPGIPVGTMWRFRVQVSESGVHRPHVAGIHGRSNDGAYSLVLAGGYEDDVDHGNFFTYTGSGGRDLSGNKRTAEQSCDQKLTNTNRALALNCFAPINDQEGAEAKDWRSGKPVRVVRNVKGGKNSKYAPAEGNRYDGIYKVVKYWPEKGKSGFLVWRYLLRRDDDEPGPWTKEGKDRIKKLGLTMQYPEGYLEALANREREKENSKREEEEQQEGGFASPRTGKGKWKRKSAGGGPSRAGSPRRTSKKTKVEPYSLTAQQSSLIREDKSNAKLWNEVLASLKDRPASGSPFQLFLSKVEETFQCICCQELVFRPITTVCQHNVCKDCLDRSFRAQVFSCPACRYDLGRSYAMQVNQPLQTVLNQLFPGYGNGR
MBD2 DNA inh: inhibitors of MBD2 binding to methylated DNA, primary screen, biochemical, TR-FRET, DNA-binding domain, human; Methyl-CpG-binding domain protein 2 (Homo sapiens), Q9UBB5; MBD2 binding to methylated oligonucleotide; inhibition, % at 4.4 µM; 370,000 tested, 0.31% active; AID 686964, 2013; in the data active means inhibition above about 13%
UHRF1 DNA bind: UHRF1 methylated DNA binding inhibitors, counter-screen for MBD2 inhibitor project, biochemical, TR-FRET, human UHRF1; shares compounds with MBD2 DNA inh; UHRF1 binding to methylated oligonucleotide; inhibition, % at 4.4 µM; 1,000 tested, 25% active;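 further: UHRF1 SRA domain binding a labeled hemimethylated CpG hairpin DNA; 0% = vehicle only and 100% = reference inhibitor with vehicle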
MBD2 confirm: inhibitors of MBD2 binding to methylated DNA, confirmation, biochemical, TR-FRET, DNA-binding domain, human | TR-FRET MBD2-DBD binding to methylated oligonucleotide | 1,000 tested, 26% active | inhibition, % at 4.4 µM | AID 720531, 2013 | shares compounds with MBD2 DNA inh; in the data active means inhibition above about 14%
An asterisk follows results filed as active; . = no result given. Hits are enriched below; roughly 2% of the tested compounds scored in any of these assays. Unless noted, no stated cut-off is given here; in the data, active means inhibition above about 21%; inactive means the rest.

SMILES	LEDGF integ inh	TDP2 absorb	ARFGAP1 inh	ASAP1 inh	UHRF1 MBD2 ctr	MBD2 DNA inh	UHRF1 DNA bind	MBD2 confirm
COc1cc(C(=O)NC2CCN(C)CC2)ccc1Nc1ncc2c(n1)N(C1CCCCC1)CCC(=O)N2C	3	-17	12	15	37*	24*	30*	28*
CCOc1ccc(/C=C/C(=O)Nc2ccc(C(N)=O)cc2)cc1OC	2	-1	10	5	-2	2	.	.
CCCc1nc2c(C)cc(Br)cn2c1Cc1ccccc1	-1	-5	7	-13	22*	13*	11	6
c1nc(NCC2CCCOC2)c2cc(-c3ccc4c(c3)OCO4)ccc2n1 (centres undefined)	3	-7	.	.	2	-8	.	.
OCC1(CCOc2ccccc2)CCN(CCCn2cccn2)CC1	-4	-12	0	12	19	13*	8	3
COc1cccc2nc3c(C(=O)NCCN(C)C)cccc3cc12	3	10	-3	-7	-12	19*	-5	30*
CC1CN(C2CCN(S(=O)(=O)c3ccccc3)CC2)CC(C)O1 (centres undefined)	2	0	7	-4	11	3	.	.
CC(C)CNc1ccc2c(c1)OC[C@H](C)NS2(=O)=O	3	-8	5	3	21*	13*	11	4
O=C(NC1CCCCN(Cc2cccc(F)c2)C1=O)c1ccc2ccccc2c1 (centres undefined)	-1	4	.	.	-1	-2	.	.
O=S(=O)(c1ccccc1)N(CC(O)Cn1c2ccccc2c2ccccc21)c1ccccc1 (centres undefined)	-2	-19	17	-8	1	-3	.	.
O=C1CN(C(=O)COc2ccc(Cl)cc2Cl)c2ccccc2N1	2	2	3	6	-1	0	.	.
Cn1c(SCC2CCCCC2)nnc1-c1ccco1	0	5	.	.	-1	-3	.	.
COc1ccc(Cn2ccc3ccc(-c4ccc5ccn(Cc6ccccc6F)c5c4)cc32)cc1	-1	3	.	.	0	1	.	.
Cc1oc2ccc(O)cc2c1C(=O)c1ccc(Br)cc1	2	5	-5	1	-2	16*	3	3
C/C=C/C=[N+](\[O-])C(C)/C(=N/O)c1ccc(F)cc1 (centres undefined)	1	8	17	4	5	14*	1	1
COc1ccc(-c2nc3c(C(=O)NCCN(C)C)cccc3c3ccccc23)cc1	-7	-1	-6	-9	-14	13	.	.
CN1C2=N[C@@H](c3ccc4c(c3)OCO4)CC(=O)N2/C(=C\c2ccccc2)[C@H]1c1ccccc1	1	3	.	.	-2	2	.	.
CCC[C@H]1[C@@H](OC(=O)NCc2ccccc2)CC[C@@]23CCCN2C(=O)CCC[C@@H]13	-3	6	.	.	-3	8	.	.
COc1ccccc1NC(=O)N1CCC(c2nc3cc(C)c(C)cc3[nH]2)CC1	0	10	11	-8	18	13*	6	2
COc1ccc(NC(=O)N(C)C[C@@H]2OCc3cn(nn3)CCCC(=O)N([C@H](C)CO)C[C@H]2C)cc1	-1	1	8	9	6	17*	9	4
Cc1cc(C)c(OCC(=O)OCC(=O)NNC(=O)c2ccccc2F)c(C)c1	-7	7	-14	5	3	22*	5	2
Cc1[nH]c2ccccc2c1/C=N/Nc1ccccn1	-3	1	0	3	-1	-1	.	.
COc1cccc(-c2oc3c(c2-c2ccc(Br)nc2)C(O)CCC3)c1 (centres undefined)	1	-2	1	3	15	13*	22*	28*
COc1ccc(S(=O)(=O)NCc2ccncc2)cc1NC(=O)c1ccccc1	4	19	-9	-1	33*	16*	5	2
Cc1ccc(S(=O)(=O)NCC(=O)OCC(=O)c2ccc(S(=O)(=O)N3CCCCC3)cc2)cc1C	-4	2	6	4	-1	25*	2	4
SMILES	LEDGF integ inh	TDP2 absorb	ARFGAP1 inh	ASAP1 inh	UHRF1 MBD2 ctr	MBD2 DNA inh	UHRF1 DNA bind	MBD2 confirm
CCOc1ccc2nc(SCC(=O)NCc3ccc(OC)cc3)[nH]c2c1	-5	2	11	-10	-3	-2	.	.
Cc1cc(C)cc(NC(=O)C2(C(=O)C3CC3)CC(c3ccccc3C(F)(F)F)=NO2)c1 (centres undefined)	-2	5	.	.	-1	-1	.	.
Cc1oc2ccc(O)cc2c1C(=O)c1ccc(Cl)cc1	-1	10	1	3	-2	1	.	.
O=C(CNc1ccccc1Cl)N/N=C1\CCCc2ccccc21	1	4	13	-8	2	23*	4	1
Cc1ccc(C)c(NC(=O)CN(C)C(=O)c2cccc(-n3cccc3)c2)c1	1	7	-5	-2	36*	22*	43*	33*
O=C(O)CCCN1C(=O)C2C3CCC(C3)C2C1=O (centres undefined)	0	-12	17	-1	2	0	.	.
CC(=O)c1ccc(-c2cnc3c(NC=O)cc(-c4ccc(S(C)(=O)=O)cc4)cn23)cc1	2	-8	8	12	-4	-3	.	.
COc1ccc(N=Cc2ccc[nH]2)cc1	-7	-3	8	-9	0	22*	7	2
